{"data": "Published values gathered from unrelated publications", "note": "Protocols differ between the studies behind these lines."}
{"SMILES": "Cn1cc(-c2cccc(N3CCc4c(sc5c4CC(C)(C)C5)C3=O)c2CO)cc(Nc2ccncn2)c1=O", "target": "Serine/threonine-protein kinase mTOR (MTOR, Homo sapiens, UniProt P42345)", "observed": "enzyme activity", "action": "inhibitor", "tested at": "1 µM", "endpoint": "inhibition", "result": "-4%"}
{"SMILES": "C#Cc1n[nH]c2c(-c3cn([C@@H](C)c4ccccn4)c(=O)[nH]c3=O)cc(F)cc12", "target": "Serine/threonine-protein kinase B-raf (BRAF, Homo sapiens, UniProt P15056)", "observed": "enzyme activity", "action": "inhibitor", "tested at": "0.1 µM", "endpoint": "inhibition", "result": "-0.3%"}
{"SMILES": "COc1ncccc1-c1cnn2ccc(N3CCN(C(=O)OC(C)C)CC3)nc12", "target": "Ribosomal protein S6 kinase alpha-2, C-terminal kinase domain (RPS6KA2, Homo sapiens, UniProt Q15349)", "observed": "binding", "technique": "competition with immobilised ligand", "tested at": "1 µM", "endpoint": "remaining binding", "result": "83%"}
{"SMILES": "CC[C@H](C)[C@H](NC(=O)[C@H](CO)NC(=O)[C@@H](N)CCCCN)C(=O)N[C@H](C(=O)N[C@@H](CC(N)=O)C(=O)N[C@@H](Cc1ccccc1)C(=O)N[C@@H](CCC(=O)O)C(=O)N[C@@H](CCCCN)C(=O)N[C@@H](CC(C)C)C(=O)O)[C@@H](C)CC", "target": "Endoplasmic reticulum aminopeptidase 2 (ERAP2, Homo sapiens, UniProt Q6P179)", "observed": "enzyme activity", "action": "substrate", "technique": "mass spectrometry", "endpoint": "Km", "result": "12.3 µM"}
{"SMILES": "Cn1cc(-c2cc(F)cc(N3CCn4c(cc5c4CCCC5)C3=O)c2CO)cc(Nc2ccc(N3CCN(C4COC4)CC3)cn2)c1=O", "target": "PAS domain-containing serine/threonine-protein kinase (PASK, Homo sapiens, UniProt Q96RG2)", "observed": "enzyme activity", "action": "inhibitor", "tested at": "0.1 µM", "endpoint": "inhibition", "result": "-1%"}
{"SMILES": "Nc1ncc(-c2nc(N3CCOCC3)nc(N3CCOCC3)n2)c(C(F)F)n1", "target": "Epidermal growth factor receptor (EGFR, Homo sapiens, UniProt P00533, G719C)", "observed": "cell-free assay", "technique": "competition with immobilised ligand", "tested at": "10 µM", "endpoint": "remaining binding", "result": "56%"}
{"SMILES": "Nc1ccc(-c2nsc(=O)o2)cc1", "target": "Proteasome Macropain subunit MB1 (PSMB5, Homo sapiens, UniProt P28074)", "observed": "enzyme activity", "action": "inhibitor", "endpoint": "kinact/KI", "result": "8.6 M⁻¹ s⁻¹"}
{"SMILES": "O=C(Nc1cccnn1)N1CCN([C@@H]2CCOc3cc(C(F)(F)F)ccc32)CC1", "target": "Neuropeptide Y receptor type 1 (NPY1R, Homo sapiens, UniProt P25929)", "observed": "cell-free assay", "tested at": "20 µM", "endpoint": "inhibition", "result": "-5%"}
{"SMILES": "COc1cc(Cl)c(C(=O)N[C@@H](CN[C@H]2CC[C@@H](N)CC2)Cc2ccc(C#N)cc2)cc1-c1ccc(CN[C@H](C)c2ccc(C)cc2)o1", "target": "Serine/threonine-protein kinase PRP4 homolog (PRPF4B, Homo sapiens, UniProt Q13523)", "observed": "enzyme activity", "action": "inhibitor", "tested at": "1 µM", "endpoint": "remaining activity", "result": "90%"}
{"SMILES": "Cc1nn(C)cc1-c1nc2c(N3CCN(Cc4ccc(Cl)cc4)CC3)c(Cl)cnc2[nH]1", "target": "Serine/threonine-protein kinase Nek5 (NEK5, Homo sapiens, UniProt Q6P3R8)", "observed": "binding", "technique": "competition with immobilised ligand", "tested at": "1 µM", "endpoint": "remaining binding", "result": "23%"}
{"SMILES": "CCN(CC)CCCC[C@H](NC(=O)[C@H](CC(C)C)NC(=O)[C@H](C)NC(=O)[C@H](Cc1ccccc1)NC(=O)c1ccc(C(C)(C)C)cc1)C(=O)N[C@@H](CO)C(=O)OC", "target": "SWI/SNF-related matrix-associated actin-dependent regulator of chromatin subfamily A member 2 (SMARCA2, Homo sapiens, UniProt P51531)", "observed": "thermal stability", "technique": "DSF", "tested at": "25 µM", "endpoint": "ΔTm", "result": "0.14 °C"}
